Assay outcomes as filed in PubChem.
HKDC1 inhibitor – HKDC1 hexokinase inhibitors, primary screen, biochemical, fluorescence, uHTS | Q2TB90 | recombinant HKDC1, G6PDH/diaphorase resazurin coupled fluorescence | inhibition, % at 20 µM | actives 0.16% (n = 340,000);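 active means inhibition above about 35% when tested at 20 µM, limit read from the data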
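Incubation: 90 min at room temperature in dark / Material: recombinant HKDC1 (HK5) hexokinase enzyme, produced in-house / Quantity: enzyme 5 µg/mL final / Compound: one dose of 20 µM, 1% DMSO / Reagent: glucose and ATP substrates / Buffer or medium: Tris pH 8.0 buffer with MgCl2, Tween-20, BSA, BME / Technique: resorufin fluorescence at 613 nm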
DNMT1 block – human DNMT1 methyltransferase inhibitors, primary screen, biochemical, molecular beacon, fluorescence, HinP1I cleavage, uHTS; actives 0.83% (n = 360,000); inhibition (reported as % activation of signal), % at 10 µM; AID 588458, 2011; DNA (cytosine-5)-methyltransferase 1 (Homo sapiens), P26358; in the data active means inhibition above about 50%
Target sequence (P26358 504-1616 limits assumed): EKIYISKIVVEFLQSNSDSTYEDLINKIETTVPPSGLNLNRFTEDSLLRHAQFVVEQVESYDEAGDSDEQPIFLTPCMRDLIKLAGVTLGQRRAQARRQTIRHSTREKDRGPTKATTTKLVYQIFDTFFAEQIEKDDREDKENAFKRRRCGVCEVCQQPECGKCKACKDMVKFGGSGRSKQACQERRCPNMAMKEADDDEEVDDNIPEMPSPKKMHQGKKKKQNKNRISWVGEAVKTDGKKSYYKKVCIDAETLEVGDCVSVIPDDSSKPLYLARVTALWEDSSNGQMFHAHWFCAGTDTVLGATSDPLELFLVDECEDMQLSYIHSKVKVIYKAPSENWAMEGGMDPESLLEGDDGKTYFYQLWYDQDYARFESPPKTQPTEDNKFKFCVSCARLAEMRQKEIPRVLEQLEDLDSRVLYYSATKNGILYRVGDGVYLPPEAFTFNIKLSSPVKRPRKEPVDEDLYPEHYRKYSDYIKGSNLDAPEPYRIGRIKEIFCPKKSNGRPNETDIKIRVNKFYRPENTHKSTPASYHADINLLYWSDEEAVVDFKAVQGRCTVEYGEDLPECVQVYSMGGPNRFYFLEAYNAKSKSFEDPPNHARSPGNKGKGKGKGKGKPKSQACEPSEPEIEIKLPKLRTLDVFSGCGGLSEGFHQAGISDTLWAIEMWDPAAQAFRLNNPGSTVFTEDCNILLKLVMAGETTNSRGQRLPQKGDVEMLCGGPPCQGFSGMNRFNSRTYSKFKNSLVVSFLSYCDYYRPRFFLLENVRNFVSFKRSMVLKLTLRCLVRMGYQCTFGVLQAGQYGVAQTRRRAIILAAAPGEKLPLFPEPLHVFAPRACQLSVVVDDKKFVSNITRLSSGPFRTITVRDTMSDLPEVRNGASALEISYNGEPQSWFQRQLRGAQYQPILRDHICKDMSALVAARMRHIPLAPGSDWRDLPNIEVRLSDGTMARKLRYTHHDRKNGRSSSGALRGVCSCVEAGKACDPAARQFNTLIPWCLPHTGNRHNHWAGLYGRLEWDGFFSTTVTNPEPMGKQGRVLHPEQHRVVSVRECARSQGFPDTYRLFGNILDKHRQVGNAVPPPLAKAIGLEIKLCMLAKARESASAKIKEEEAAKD
STEP inh – STEP phosphatase inhibitors, primary screen, biochemical, fluorescence intensity, uHTS | inhibition, % at 20 µM | actives 0.25% (n = 360,000) | recombinant STEP, OMFP fluorogenic substrate | AID 588621, 2011;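 active means inhibition at 20 µM, scaled per plate between control wells, above about 37%, limit read from the data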
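System: isolated STEP enzyme; schedule: 20 min enzyme reaction at room temperature, protected from light; medium: Bis-Tris buffer pH 6.0, 2.5 mM DTT, 0.005% Tween 20; signal: fluorescence, 480/540 nm; dosing: single compound dose of 20 µM, 1% DMSO final; also added: OMFP substrate, 25 µM final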
Scp1 inh – Scp-1 phosphatase inhibitors, primary screen, biochemical, colorimetric, uHTS | Carboxy-terminal domain RNA polymerase II polypeptide A small phosphatase 1 (Homo … | Recombinant Scp1, phosphopeptide, malachite green phosphate absorbance | inhibition, % at 20 µM | actives 0.88% (n = 340,000);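 active means inhibition above about 50% at 20 µM, limit read from the data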
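System: truncated SCP-1 phosphatase (76-261aa); medium: Tris acetate buffer pH 5.5 with MgCl2 and Tween-20; incubation: 45 min room-temperature reaction, 5 min colour, 30 min stabiliser; compound: single 20 µM dose, 1% DMSO; reagent: Phosphorylated 17-residue peptide substrate; read-out: % inhibition at 20 µM; technique: colorimetric free-phosphate detection, absorbance 630 nm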
LMPTP inh – LMPTP phosphatase inhibitors, primary screen, biochemical, fluorescence intensity, uHTS. Low molecular weight phosphotyrosine protein phosphatase (Homo sapiens), P24666. recombinant LMPTP-A, OMFP fluorogenic substrate. inhibition, % at 20 µM. actives 0.22% (n = 360,000);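 active means compounds that cut the enzyme signal by at least half of the control window in the single-dose screen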
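Assay system: LMPTP-A phosphatase enzyme | Input: 0.625 nM enzyme | Also added: Fluorogenic phosphatase substrate OMFP at 400 µM final | Compound dosing: One test concentration per compound, 20 µM, with 3% DMSO overall | Schedule: 50 min enzyme reaction at room temperature, protected from light | Signal: Fluorescence intensity | Benchmarks: no-enzyme and uninhibited controls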
SUMO1-SIM PPI – modulators of SUMO1 protein-protein interactions, primary screen, biochemical, uHTS. Small ubiquitin-related modifier 1 (Homo sapiens), P63165. SUMO1 binding to a labelled peptide, TR-FRET, 1 h. inhibition, % at 20 µM. actives 0.33% (n = 360,000). AID 602429, 2012; in the data active means inhibition above about 37%
Scp-1 conf – Scp-1 phosphatase inhibitors, retest, confirmation, biochemical, colorimetric, single concentration; recombinant SCP-1 catalytic domain, phosphate release, malachite green absorbance; inhibition, % at 20 µM; actives 61% (n = 2,500); shares compounds with Scp1 inh; AID 540281, 2011
MG interference – colorimetric readout interference by compounds, confirmation, artefact control for Scp-1 inhibitor project, biochemical, single concentration | AID 540313, 2011 | shares compounds with Scp1 inh | Colorimetric interference counterscreen, malachite green absorbance 630 nm | apparent inhibition (interference), % at 20 µM | 2,500 tested, under 10 active;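 further: compounds added after enzyme reaction finished so only phosphate colour detection is probed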
Scp1 DSF – Scp-1 binding by thermal shift, confirmation, orthogonal assay for Scp-1 inhibitor project, biophysical, differential scanning fluorimetry | shares compounds with Scp1 inh | Recombinant SCP1, Sypro Orange thermal shift Tm | thermal shift relative to vanadate control, % at 40 µM | actives 25% (n = 1,500) | AID 540329, 2011;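 active means substances whose mean melting-temperature shift, as a percentage of the reference inhibitor's shift, reaches about 5.3%, limit read from the data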
DNMT1 interf DR – spectral interference with molecular beacon fluorescence, dose response, artefact control for DNMT1 inhibitor project, biochemical, fluorescent molecular beacon; IC50, µM; spectral interference counter-screen; shares compounds with DNMT1 block; 200 tested, under 10 active; call rule not given here
DNMT1 confirm – DNMT1 methyltransferase inhibitor retest, confirmation, biochemical, molecular beacon, fluorescence, single concentration; shares compounds with DNMT1 block; DNMT1 molecular beacon HinP1I cleavage; inhibition, % at 10 µM; actives 8% (n = 2,300);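 active means average inhibition of at least 30% in the single-concentration confirmation test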
DNMT1 interf – shows spectral interference in the DNMT1 beacon assay; shares compounds with DNMT1 block; DNMT1 molecular beacon spectral interference counterscreen, fluorescence 485/520; activation (fluorescence interference), % at 10 µM; actives 1% (n = 2,300);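 active means activation of at least 30% at 10 µM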;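 further: DNMT1 catalytic domain with a HinP1I cleavage step and a FAM/dabcyl DNA beacon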
Of the large screens only hits and unclear results are named; the others gave an inactive call (follow-up assays come after a bar, where shown). Only some compounds are listed: those with a hit (about 1.8% of all), similar ones and a draw of the others.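 How the source made its calls, unless noted: active means inhibition of at least 30% at 20 µM; inactive means the rest.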

COc1ccc(NC(=O)CN(C)C(=O)c2cc(-c3ccco3)nc3ccccc23)cc1	DNMT1 block 98.7, Scp1 inh 73.2 | Scp-1 conf 60.8 | MG interference inactive | Scp1 DSF 7.4 | DNMT1 interf DR inactive | DNMT1 confirm inactive | DNMT1 interf inactive
CC1CCN(Cc2c(O)ccc3c2O/C(=C\c2ccco2)C3=O)CC1	none
CCOc1cc(CC(=O)N[C@@H](CC(C)C)c2ccccc2N2CCCCC2)ccc1C(=O)O	none
COc1ccc(C(CC(=O)N2CCCC(C)C2)c2c(OC)cc(OC)c3c(-c4ccccc4)cc(=O)oc23)cc1 (stereo not drawn)	DNMT1 block 89.1, Scp1 inh 58.5 | Scp-1 conf 62.0 | MG interference inactive | Scp1 DSF inactive | DNMT1 confirm inactive | DNMT1 interf inactive
O=C(NCCN1CCNC1=O)C1CCC(=O)N(Cc2ccccc2F)C1 (stereo not drawn)	none | Scp-1 conf inactive | MG interference inactive
CCOc1cc(C(=O)OCC(=O)Nc2ncc(Cl)c(C)c2Cl)ccc1OCC(=O)N1CCOCC1	none
COCCn1c(C)cc(C(=O)COC(=O)c2cc3c(s2)CCC3)c1C	DNMT1 block 105, Scp1 inh 52 | Scp-1 conf 70 | MG interference inactive | Scp1 DSF inactive | DNMT1 confirm inactive | DNMT1 interf inactive
Cc1cc(Nc2cccc(Br)c2)c2ccccc2n1	none
O=c1cc(CSc2nnc(-c3cccs3)n2Cc2ccccc2)nc2sc3ccccc3n12	DNMT1 block 95.9, Scp1 inh 74.6 | Scp-1 conf 68.1 | MG interference inactive | Scp1 DSF inactive | DNMT1 confirm inactive | DNMT1 interf inactive
CCn1c(SCC(=O)OC)nc2sc3c(c2c1=O)CCC3	DNMT1 block 70, Scp1 inh 57 | Scp-1 conf 64 | MG interference inactive | Scp1 DSF inactive | DNMT1 confirm inactive | DNMT1 interf inactive
COc1ccc(C(CC(=O)N2CCCCC2)c2c(OC)cc(OC)c3c(-c4ccccc4)cc(=O)oc23)cc1 (stereo not drawn)	DNMT1 block 102.2, Scp1 inh 79.0 | Scp-1 conf 64.8 | MG interference inactive | Scp1 DSF inactive | DNMT1 confirm inactive | DNMT1 interf inactive
COc1cccc(NC(=O)CSCc2cc(=O)n3nc(C4CC4)sc3n2)c1	none | Scp-1 conf inactive | MG interference inactive
O=C(CN1C(=O)NC2(CCCC2)C1=O)OCc1cc(=O)n2cc(Br)ccc2n1	DNMT1 block 58, Scp1 inh 55 | Scp-1 conf 33 | MG interference inactive | Scp1 DSF inactive | DNMT1 confirm inactive | DNMT1 interf inactive
C=CCn1c(SCC(=O)c2ccc(O)c(O)c2)nnc1-c1cccc(C)c1	none
CC1C=CC(C)C(C(=O)O)C1C(=O)O (stereo not drawn)	DNMT1 block 61, Scp1 inh 86 | Scp-1 conf 55 | MG interference inactive | Scp1 DSF inactive | DNMT1 confirm inactive | DNMT1 interf inactive
Cc1ccc(N2NC(=O)/C(=C/c3ccc(-c4ccc(Cl)c(C(=O)O)c4)o3)C2=O)cc1	none
COc1ccc(/C=C2\SC(=S)N(CCCC(=O)Nc3cccc(C(=O)O)c3)C2=O)cc1OC	none
CCCCCCNC(=O)c1cc(-c2ccco2)nc2ccccc12	DNMT1 block 106.1, Scp1 inh 71.0 | Scp-1 conf 66.7 | MG interference inactive | Scp1 DSF inactive | DNMT1 confirm inactive | DNMT1 interf inactive
O=C(CCSc1ccc(Cl)cc1)c1ccco1	none
O=C(N/N=C/C=C\c1ccccc1[N+](=O)[O-])c1cc(-c2ccc3ccccc3c2)n[nH]1	DNMT1 block 68, Scp1 inh 96 | Scp-1 conf 86 | MG interference inactive | Scp1 DSF inactive | DNMT1 confirm inactive | DNMT1 interf inactive
O=C(NCc1ccc(F)cc1)c1c2c(nc3ccccc13)CCC2	DNMT1 block 57, Scp1 inh 52 | Scp-1 conf 60 | MG interference inactive | Scp1 DSF 12 | DNMT1 confirm inactive | DNMT1 interf inactive
O=C(N=Nc1c(O)[nH]c2ccc([N+](=O)[O-])cc12)c1cc(-c2ccccc2Cl)nc2ccccc12	DNMT1 block 95, STEP inh 85, Scp1 inh 95, LMPTP inh 80 | Scp-1 conf 77 | MG interference inactive | Scp1 DSF 8.8 | DNMT1 confirm inactive | DNMT1 interf inactive
CCCN(CCC)CCCNC(=S)Nc1ccc2nc3n(c(=O)c2c1)CCCCC3	none
C=CCOc1ccc(/C=N/O)cc1Cl	none
